# NF-kB neuron act: compounds increasing NF-kB expression in human neuronal cells. NF-kB reporter expression; active compounds read high. fold change at 12.5 µM. hit rate 1.6% among 190,000. AID 1239; in the data active = fold change above about 3.3
# FLuc stim CS: firefly luciferase counter-screen for stimulation assays | P08659 | ATPlite luciferase biochemical, luminescence, 10 min; 0 = ATP-free wells, 1 = DMSO control | activation factor at 10 µM | 200,000 tested, under 10 active | AID 1027;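 active = luciferase activation factor, scaled between plate controls, of at least 2 with compound at 10 µM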
# Target sequence (P08659 whole entry, looked up): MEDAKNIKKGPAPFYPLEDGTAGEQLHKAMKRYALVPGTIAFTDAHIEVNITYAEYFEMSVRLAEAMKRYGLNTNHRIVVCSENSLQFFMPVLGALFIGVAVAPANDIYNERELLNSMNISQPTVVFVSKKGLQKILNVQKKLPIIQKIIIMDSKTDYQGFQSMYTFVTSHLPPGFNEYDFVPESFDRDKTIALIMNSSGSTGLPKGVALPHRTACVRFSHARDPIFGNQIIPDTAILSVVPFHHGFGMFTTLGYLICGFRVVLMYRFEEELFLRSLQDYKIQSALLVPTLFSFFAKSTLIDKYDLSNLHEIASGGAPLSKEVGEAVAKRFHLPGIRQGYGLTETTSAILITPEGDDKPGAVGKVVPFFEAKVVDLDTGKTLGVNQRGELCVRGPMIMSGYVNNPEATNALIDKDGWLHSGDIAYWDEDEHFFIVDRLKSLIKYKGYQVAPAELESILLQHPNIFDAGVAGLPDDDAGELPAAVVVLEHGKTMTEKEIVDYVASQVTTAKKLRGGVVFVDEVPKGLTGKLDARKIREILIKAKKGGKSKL
#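 Assay system: Luciferase/luciferin detection reagent, cell-free biochemical luciferase assay / Also added: ATP substrate / Schedule: 10 min at ambient temperature / Measured by: luminescence measurement of luciferase light output / Benchmarks: low control with PBS replacing ATP, high control enzyme plus ATP without compound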
# APP 5'UTR act: APP 5'UTR luciferase reporter activation; SH-SY5Y APP 5'UTR luciferase reporter, luminescence; zero percent = DMSO vehicle wells; hit rate 1% among 190,000; activation, % at 2 µM;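 active = activation above a set limit, based on mean plus 3 SD of controls, cut at about 140% in these data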
# STAT1 activator: activators of IFN-gamma induced STAT1 signaling | NIH 3T3 STAT1-luciferase reporter, luminescence; 100% = IFN-gamma alone, no compound | activation (% of control), % at 5.5 µM | hit rate 2.6% among 200,000 | AID 932;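 active = activation above the screen-wide mean activation plus 3 SD, cut at about 130% in these data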;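 note: raw ratio to IFN-gamma control signal so 100% means no change and 0% no light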
# FLuc inh counter: inhibits firefly luciferase, flagging false hits in luciferase inhibition screens; P08659; ATPLite firefly luciferase biochemical luminescence, 10 min; inhibition, % at 10 µM; hit rate 1.5% among 200,000; AID 1006;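 active = inhibition above about 50% when tested at 10 µM, limit read from the data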
# * marks the source's active call; other numbers are inactive results. This is a sample that favours compounds with a hit; in the whole collection about 4.1% have one here.
SMILES,NF-kB neuron act,FLuc stim CS,APP 5'UTR act,STAT1 activator,FLuc inh counter
CCC(=O)N(CC)c1nc(-c2ccc(OC)cc2)cs1,2.4,1,77,143*,3
Cc1c(/C=C/C(=O)c2ccc(C(C)C)cc2)cnn1C,1.9,0.4,44,114,58*
O=C(N/N=C/c1c[nH]c2ccccc12)c1cc(-c2ccc3ccccc3c2)n[nH]1,0.61,0.8,-88,140*,19
O=c1[nH][nH]cc1C=Nc1ccccc1Cl,1.1,0.9,-3,103,14
CCOC(=O)N/N=C\C=C\c1ccco1,1.1,1,-2,107,-3
CCN(CC)c1ccc(/C=C/C(=O)C2C(=O)C=C(C)OC2=O)cc1 (stereo not drawn),1.9,0.5,164*,138*,49
COC(=O)Cc1ccc(NC(=S)N2CCN(c3ccc(OC)cc3)CC2)cc1,0.97,1,5,93,-3
Nc1n[nH]c(-c2ccc(F)cc2)n1,1,1,18,106,-3
c1ccc(-c2csc(NNC3=NCCCCC3)n2)cc1,0.92,1,25,132*,-4
Cc1cc(/C=C(\C#N)C(=O)NC2CCCCCC2)c(C)[nH]1,1.5,1,35,115,3
CC(C)Cn1c(SCC(=O)N2CCc3ccccc3C2)nc2cc(Cl)ccc2c1=O,0.55,1.1,20,103,-8
CCc1nnc(NC(=O)CSc2ccc(-c3ccc(C)cc3)nn2)s1,1.3,0.4,38,96,55*
Cc1cccc(C(=O)NC2=NCCS2)c1,3.3*,0.5,139*,112,54*
O=C(Oc1ccccc1)c1ccc(NC(=O)c2ccco2)cc1,1.4,0.9,2,136*,11
O=C(Nc1cc2c(cc1Br)OCCCO2)c1ccccc1,3.1,0.9,114,146*,12
CSc1ccccc1NC(=O)Nc1ccc(Cl)cc1,1.9,0.9,18,99,12
Cc1cc2nc(-c3ccc(SCC(=O)Nc4nccs4)nc3)[nH]c2cc1C,1.7,0.7,156*,127,33
O=S(=O)(CCc1nc2ccccc2[nH]1)c1ccc(Cl)cc1,1.3,1,-2,107,-4
O=C(N/N=C/C=C/c1ccc([N+](=O)[O-])cc1)c1cccs1,1.4,1,7,108,3
Cc1cc(C(=O)Cn2nc(C(=O)O)c3ccccc3c2=O)c(C)n1-c1ccccc1,0.78,0.1,51,107,92*
Cc1ccc(S(=O)(=O)CC(=O)c2ccccc2)cc1,1.7,1,9,99,-2
O=C(O)CSc1cccc[n+]1[O-],1,1,-2,97,-4
Cn1c(N=NC(=O)c2ccccc2)c(O)c2ccccc21,2.8,0.1,135,143*,86*
COc1ccc2nc(NC(C)=O)sc2c1,2.6,0.9,82,139*,9
CCOC(=O)c1sc2nc3c(SCC(=O)O)cc(C(=O)c4cc(F)ccc4O)cn3c(=O)c2c1C,1,0.5,22,114,51*
SMILES,NF-kB neuron act,FLuc stim CS,APP 5'UTR act,STAT1 activator,FLuc inh counter
Cc1ccc(S(=O)(=O)Nc2cccc3ncccc23)s1,0.16,1.1,-56,187*,-5
CCCCOC(=O)Nc1ccc(C)c(Cl)c1,2.9,0.9,114,143*,9
CNC(=O)Nc1ccccc1F,1.3,1.1,7,108,-6
Cc1ccc(Cn2c(/C=C/c3ccco3)nc3ccccc32)cc1,2.6,1,37,98,1
CCOc1ccc(C(=O)COC(=O)CC)cc1,1.2,0.4,11,104,56*
COC(=O)C1CCCN1S(=O)(=O)c1ccc2ccccc2c1 (stereo not drawn),1.1,1,15,99,-3
Cc1ccc(C)c(C(=O)O/N=C(\N)c2ccc(Br)cc2)c1,1.9,1,10,92,3
O=S(=O)(c1ccccc1)c1cnc(-c2ccccc2)nc1N1CCCCC1,1.6,1,-5,145*,0
CCOC(=O)C1CCCN(C(=O)c2cc(-c3ccccc3)nc3ccccc23)C1 (stereo not drawn),1.1,1,0,87,1
COc1cc(/C=C/C(=O)CC(=O)/C=C/c2ccc(O)c(OC)c2)ccc1O,7.4*,1,-11,99,0
Cc1c(Nc2c3c(c(C#N)c4nc5ccccc5n24)CCC3)c(=O)n(-c2ccccc2)n1C,0.93,1.1,6,92,-7
CSc1nnc(-c2sc3cc(C(F)(F)F)cnc3c2-c2ccccc2)n1C,1,1.1,-33,102,-6
O=C(OCCC1Oc2cccnc2NC1=O)c1ccc(F)cc1 (stereo not drawn),1.3,1,6,95,-1
O=C(CSc1nc2ccccc2s1)N1N=C(c2cccs2)CC1c1ccc(F)cc1 (stereo not drawn),0.55,1.1,-15,98,-11
Cc1ccc(OCC(=O)NCCN2CCOCC2)cc1C,1.8,1,7,105,3
CN1CCN(c2ccc(NC(=O)c3sc4ccccc4c3Cl)cc2)CC1,2.7,0.6,182*,115,37
COc1cc(-c2nn3c(-c4ccccc4)nnc3s2)cc(OC)c1OC,0.5,1,-12,105,-2
CCc1nnc(NC(=O)CSc2ncnc3scc(-c4ccc(C)cc4)c23)s1,1.1,1.1,-7,88,-6
CCOC(=O)CSc1nc2ccccc2n1C(=O)OCC,1.2,1.1,1,91,-6
CN(C(=O)/C=C/c1cnc2ccccc2c1)C1CCCCC1,3.9*,0.4,275*,105,62*
CC(=O)c1c(C)[nH]c(C(=O)NCCC2=CCCCC2)c1C,3.5*,1,93,134*,-2
O=C(/C=C\Nc1ccc2c(c1)OCO2)c1cccs1,6.3*,0,178*,40,96*
O=C(CSCc1n[nH]c(=O)[nH]1)NCCOc1cccc(Oc2ccccc2)c1,1.1,1,-6,102,-4
Clc1ccc(SCc2cn3ccsc3n2)cc1,2.3,0.8,72,134*,20
Cc1nc2ccc(NC(=O)Cc3ccccc3F)cc2s1,6.8*,0.5,133,141*,54*
SMILES,NF-kB neuron act,FLuc stim CS,APP 5'UTR act,STAT1 activator,FLuc inh counter
COC(=O)c1cc(C(=O)c2ccc(C(C)(C)C)cc2)c[nH]1,2,0.9,37,120,7
CCOC(=O)N1CCN(C(=O)CCSc2ccccc2)CC1,1.8,1,75,134*,-3
COc1cccc2c(=O)n(CC(=O)N3CCC(C)CC3)ccc12,0.99,1,5,97,-3
CCOc1ccc(NC(=O)CN2C(=O)CSC(C)C2=O)cc1 (stereo not drawn),1.1,0.6,9,131*,39
O=C(/C=C/c1ccc(Br)cc1)NC(=O)c1ccccc1O,3.9*,0.1,95,96,91*
COc1ccc(-c2ccc(C(=S)N3CCN(C(C)=O)CC3)o2)cc1,1.2,1,2,119,4

# Screening results (PubChem BioAssay)
